≈ marks a conversion by molar mass, not a printed value.

Test [1] concerns Streptococcus pyogenes. The test is described as follows: In vivo effective dose against experimental infections in rodent caused by Streptococcus pyogenes C203 when administered orally. It is filed as functional. The settings on record: po.
The test system of test [2] is Streptococcus pneumoniae. As to the kind of experiment: In vitro antimicrobial activity against Streptococcus pneumoniae. It is filed as functional.
Test [3] relates to Streptococcus pyogenes. The test is described as follows: In vivo effective dose against experimental infections in rodent caused by Streptococcus pyogenes C203 when administered sc. Format: functional.
Test [4] concerns Streptococcus pyogenes. The test is described as follows: Effective dose against Streptococcus pyogenes C203 when administered sc. It is filed as functional. The method in brief:
(§1)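 Mouse protection test: infected mice were dosed twice, at 1 and 5 h postinfection, either subcutaneously or orally. […] The result is expressed as ED50 in mg/kg × 2.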

Test [5] has as its system Staphylococcus epidermidis. As to the kind of experiment: In vitro antimicrobial activity against Staphylococcus epidermidis EPI1. It is filed as functional.
For test [6], the system named is Streptococcus pyogenes. As to the kind of experiment: Antimicrobial activity against Streptococcus pyogenes C203. It is filed as functional.
For test [7], the system named is Streptococcus pyogenes. As to the kind of experiment: In vitro antimicrobial activity against Streptococcus pyogenes C203. Format: functional.
Test [8] deals with Staphylococcus aureus. As to the kind of experiment: In vitro antimicrobial activity against Staphylococcus aureus X1. It is filed as functional.
Test [9] relates to Streptococcus pyogenes. As to the kind of experiment: Effective dose against Streptococcus pyogenes C203 when administered orally. Format: functional. The settings on record: po. Put shortly:
as §1

In test [10] the test system is Haemophilus influenzae. As to the kind of experiment: In vitro antimicrobial activity against Haemophilus influenzae. It is filed as functional.
For test [11], the system named is Enterococcus faecium. As to the kind of experiment: In vitro antimicrobial activity against Streptococcus faecium X66. It is filed as functional, streptococcus fae-cium.
The subject of test [12] is Bacteroides fragilis. The test is described as follows: In vitro antimicrobial activity against anaerobic bacteria bacteroides fragilis 1936B,. It is filed as functional.
Test [13] is described as follows: In vitro antimicrobial activity against anaerobic bacteria peptostreptococcus intermedius 1264. Format: functional.
Test [14] has as its system Prevotella melaninogenica. As to the kind of experiment: In vitro antimicrobial activity against anaerobic bacteria bacteroides melaninogenicus 2736. Format: functional.
In test [15] the test system is Fusobacterium. The test is described as follows: In vitro antimicrobial activity against anaerobic bacteria fusobacterium symbiosum 1470. It is filed as functional.
Test [16] has as its system Fusobacterium necrophorum. The test is described as follows: In vitro antimicrobial activity against anaerobic bacteria usobacterium necrophorum 6054A. Format: functional.
Test [17] concerns Prevotella melaninogenica. The test is described as follows: In vitro antimicrobial activity against anaerobic bacteria bacteroides melaninogenicus 1856,. It is filed as functional.
Test [18] has as its system Cutibacterium acnes. The test is described as follows: In vitro antimicrobial activity against anaerobic bacteria propionibacterium acnes 79. It is filed as functional.
Test [19] deals with Phocaeicola vulgatus. The test is described as follows: In vitro antimicrobial activity against anaerobic bacteria bacteroides vulgatus 1211. It is filed as functional.
The test system of test [20] is Peptostreptococcus anaerobius. As to the kind of experiment: In vitro antimicrobial activity against anaerobic bacteria eubacterium peptostreptococcus anaerobius 1428,. Format: functional.
Test [21] deals with Bacteroides thetaiotaomicron. The test is described as follows: In vitro antimicrobial activity against anaerobic bacteria bacteroides thetaiotaomicron 1438. Format: functional.
The subject of test [22] is Peptoniphilus asaccharolyticus. As to the kind of experiment: In vitro antimicrobial activity against anaerobic bacteria peptococcus asaccharolyticus 1302. It is filed as functional.
Test [23] deals with Bacteroides fragilis. The test is described as follows: In vitro antimicrobial activity against anaerobic bacteria bacteroides fragilis 1877. It is filed as functional.
The test system of test [24] is Clostridioides difficile. As to the kind of experiment: In vitro antimicrobial activity against anaerobic bacteria Clostridium difficile 2994. Format: functional.
The test system of test [25] is Anaerococcus prevotii. The test is described as follows: In vitro antimicrobial activity against anaerobic bacteria peptococcus prevoti 1281. Format: functional.
For test [26], the system named is Collinsella aerofaciens. As to the kind of experiment: In vitro antimicrobial activity against anaerobic bacteria aerofaciens 1235. It is filed as functional.
Test [27] relates to Bacteroides fragilis. As to the kind of experiment: In vitro antimicrobial activity against anaerobic bacteria bacteroides fragilis 111. Format: functional.
Test [28] has as its system Eikenella corrodens. The test is described as follows: In vitro antimicrobial activity against anaerobic bacteria bacteroides corrodens 1874. Format: functional.
The test system of test [29] is Clostridium perfringens. As to the kind of experiment: In vitro antimicrobial activity against anaerobic bacteria clostridium perfringens 81,. It is filed as functional.
Test [30] relates to Chlamydia trachomatis. As to the kind of experiment: In vitro antimicrobial activity against chlamydia trachomatis. Format: functional.

Usually ED50 stands for the midpoint of the dose-response relation. A lower ED50 goes with greater potency. For `CC[C@H]1OC(=O)C[C@@H](O)[C@H](C)[C@@H](O[C@@H]2O[C@H](C)[C@@H](O)[C@H](N(C)C)[C@H]2O)[C@@H](C)C[C@@H](C)C(=O)/C=C/C(C)=C/[C@@H]1CO[C@@H]1O[C@H](C)[C@@H](O)[C@@H](OC)[C@H]1OC`, the ED50 was 8 mg/kg in test [1], 1.6 mg/kg in [3], 0.25 mg/kg in [4] and 1.6 mg/kg in test [9]. The MIC in test [2] is 2 µg/mL (≈ 2.69 µM); in test [5] it was 0.25 µg/mL (≈ 0.336 µM); in test [6], 8 µg/mL (≈ 10.8 µM); in test [7], 0.25 µg/mL (≈ 0.336 µM); in test [8], 0.25 µg/mL (≈ 0.336 µM); in [10], 8 µg/mL (≈ 10.8 µM). The molecule also returned an MIC in test [11] of 8 µg/mL (≈ 10.8 µM).
As to `CC[C@H]1OC(=O)C[C@@H](O)[C@H](C)[C@@H](O[C@@H]2O[C@H](C)[C@@H](O)[C@H](N(C)C)[C@H]2O)[C@@H](CCO)C[C@@H](C)C(=O)/C=C/C(C)=C/[C@@H]1CO`, the results for the ED50 in test [1] and in test [3] were over 100 mg/kg and over 10 mg/kg, respectively. The MIC is 64 µg/mL (≈ 107 µM) in test [2]; over 8 µg/mL in test [12]; over 8 µg/mL in test [13]; 32 µg/mL (≈ 53.4 µM) in test [5]; over 8 µg/mL in test [14]; over 8 µg/mL in test [15]. The MIC in [16] was 4 µg/mL (≈ 6.67 µM); in test [17], over 8 µg/mL; in test [18] it was 4 µg/mL (≈ 6.67 µM); in [7], 16 µg/mL (≈ 26.7 µM); in test [19], over 8 µg/mL; in test [20] it was over 8 µg/mL. The MIC in test [21] is over 8 µg/mL; in test [22], over 8 µg/mL; in test [23] it was over 8 µg/mL; in [8], 64 µg/mL (≈ 107 µM); in test [24] it was 4 µg/mL (≈ 6.67 µM); in [25], over 8 µg/mL. In addition, the MIC in [26] is 8 µg/mL (≈ 13.3 µM); in [27], over 8 µg/mL; in [10], 32 µg/mL (≈ 53.4 µM); in test [28], over 8 µg/mL; in test [29], 4 µg/mL (≈ 6.67 µM); in test [30], over 1 µg/mL. Besides, in test [11], the MIC came out at 64 µg/mL (≈ 107 µM).

Source of the values: ChEMBL document CHEMBL1124186, “Synthesis and evaluation of tylosin-related macrolides modified at the aldehyde function: a new series of orally effective antibiotics” (1988).
